Measurements taken from ChEMBL document CHEMBL4480439, “Fuscasins A-D, Cycloheptapeptides from the Marine Sponge Phakellia fusca” (J Nat Prod, 2019).
The source made the active and inactive calls. The calls are words filed in the database; no cut-off is given here. Residues, ends and D or L forms follow the SMILES beside them.

Experiments:
HepG2 [1] = test: Cytotoxicity against human HepG2 cells assessed as reduction in cell viability up to 20 uM after 72 hrs by CCK8 assay; assay type: functional, cell-based
How it was run: (§1)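 Cells grown at 37 °C in DMEM with 10% FBS and antibiotics, seeded at 3 × 10³ cells/well, and exposed to compound for 72 h. CCK-8 reagent was then added for 1 h at 37 °C in 5% CO₂, and OD was read at 450 nm. IC50 was obtained by fitting a log(inhibitor)-response model.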

HepG2 [2] = test: Cytotoxicity against human HepG2 cells assessed as reduction in cell viability after 72 hrs by CCK8 assay; assay type: functional, cell-based; conditions: HepG2, 72 h; how it was run: as §1
MCF7 = test: Cytotoxicity against human MCF7 cells assessed as reduction in cell viability up to 20 uM after 72 hrs by CCK8 assay; assay type: functional, cell-based; how it was run: as §1
HeLa = test: Cytotoxicity against human HeLa cells assessed as reduction in cell viability up to 20 uM after 72 hrs by CCK8 assay; assay type: functional, cell-based; how it was run: as §1
NCI-H460 = test: Cytotoxicity against human NCI-H460 cells assessed as reduction in cell viability up to 20 uM after 72 hrs by CCK8 assay; assay type: functional, cell-based
How it was run: (§2)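 Cells maintained in RPMI 1640 with 10% FBS and antibiotics, plated at 3 × 10³ cells/well, and treated for 72 h. After 1 h incubation with CCK-8 at 37 °C in 5% CO₂, absorbance was recorded at 450 nm. IC50 came from a log(inhibitor)-response curve fit.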

PC-9 = test: Cytotoxicity against human PC9 cells assessed as reduction in cell viability up to 20 uM after 72 hrs by CCK8 assay; assay type: functional, cell-based; how it was run: as §2
SW480 = test: Cytotoxicity against human SW480 cells assessed as reduction in cell viability up to 20 uM after 72 hrs by CCK8 assay; assay type: functional, cell-based; how it was run: as §2
H9c2 = test: Cytotoxicity against rat H9c2 cells assessed as reduction in cell viability up to 100 uM after 72 hrs by CCK8 assay; assay type: cell-based; conditions: h9c2, 72 h; how it was run: as §1

CC(C)C[C@@H]1NC(=O)[C@H](C)NC(=O)[C@@H]2CCCN2C(=O)[C@H](C)NC(=O)[C@H](Cc2ccc(O)cc2)NC(=O)[C@@H]2CCCN2C(=O)[C@H](Cc2ccc(O)cc2)NC1=O (cyclo(ALYPYAP))
Activity (HepG2 [1]): inactive

CC(C)C[C@@H]1NC(=O)[C@H](Cc2ccc(O)cc2)NC(=O)[C@H](CC(=O)O)NC(=O)[C@@H]2CCCN2C(=O)[C@H](CC(C)C)NC(=O)[C@@H]2CCCN2C(=O)[C@H](CC(C)C)NC1=O (cyclo(DYLLPLP))
Activity (HepG2 [1]): inactive

CC(C)C[C@@H]1NC(=O)[C@H](C)NC(=O)[C@H](Cc2ccc(O)cc2)NC(=O)[C@H](CCCNC(=N)N)NC(=O)[C@H](CC(N)=O)NC(=O)[C@H](C(C)C)NC(=O)[C@@H]2CCCN2C1=O (cyclo(ALPVNRY))
Activity (HepG2 [1]): inactive

CC(C)C[C@@H]1NC(=O)[C@H](C(C)C)NC(=O)[C@H](Cc2ccccc2)N2C(=O)C[C@H](NC(=O)[C@@H]3CCCN3C(=O)[C@@H]3CCCN3C(=O)[C@@H]3CCCN3C1=O)C2=O
IC50 (HepG2 [2]): 4.6 µM | Activity (MCF7): inactive | Activity (HeLa): inactive | Activity (NCI-H460): inactive | Activity (PC-9): inactive | Activity (SW480): inactive | Activity (H9c2): Non-Toxic
